15 molecules from PMC7655718 (The Journal of antibiotics, 2020) can be followed below.

Values after ≈ are worked out from the molar mass of the structure shown. Where two headings read alike, the source gives them in different places.

In test [1] the test system is S. aureus ATCC 25923 (Sa23). In words: MIC, microdilution with resazurin. Format: cell-based. Particulars: Staphylococcus aureus, ATCC25923, read-out: MIC Sa23. In short, it runs like this: (§1)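 Compounds dissolved in DMSO at 2 mg/mL. Overnight blood-agar colonies were suspended in PBS to 0.5 McFarland, then diluted in Mueller Hinton broth to about 1x10^6 cfu/mL with resazurin (1:1000 of 0.1% w/v stock). Twofold DMSO dilutions were added 1:40, giving 50 to 0.4 μg/mL at 2.5% DMSO. Incubation was 35 °C for 16-20 h. Blue/non-turbid wells counted as inhibited, pink/turbid as grown.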
A general note: Dilution methods test growth across graded concentrations, often in twofold steps.

The test system of test [2] is S. aureus ATCC 33591 (Sa91). The test can be described thus: MIC, microdilution with resazurin. Format: cell-based. Particulars: Staphylococcus aureus, ATCC33591, read-out: MIC Sa91. In a few lines: as §1
For test [3], the system named is S. aureus ATCC 33592 (Sa92). In words: MIC, microdilution with resazurin. The class given is cell-based. Particulars: Staphylococcus aureus, ATCC33592, read-out: MIC Sa92. In a few lines: as §1
For test [4], the system named is S. aureus ATCC 700699 (Sa99). The test can be described thus: MIC, microdilution with resazurin. Format: cell-based. Particulars: Staphylococcus aureus, ATCC700699, read-out: MIC Sa99. In a few lines:
as §1

In test [5] the test system is S. aureus BAA-2312 (Sa12). In words: MIC, microdilution with resazurin. Format: cell-based. Particulars: Staphylococcus aureus, BAA2312, read-out: MIC Sa12. In a few lines:
as §1

For test [6], the system named is S. epidermidis 700296 (Se). In words: MIC, microdilution with resazurin. Particulars: Staphylococcus epidermidis, read-out: MIC Se. Format: cell-based. In short, it runs like this: as §1
In test [7] the test system is B. subtilis ATCC 6623 (Bs). The test can be described thus: MIC, microdilution with resazurin. Particulars: Bacillus subtilis, ATCC6623, read-out: MIC Bs. The class given is cell-based, Bacillus subtilis.
For test [8], the system named is A. baumannii ATCC 747 (Ab47). In words: MIC, microdilution with resazurin. Particulars: Acinetobacter baumannii, ATCC747, read-out: MIC Ab47. The class given is cell-based, Acinetobacter baumannii. In short, it runs like this:
as §1

Test [9] concerns A. baumannii ATCC 19606 (type strain, Ab06). The test can be described thus: MIC and MBC. The class given is cell-based, Acinetobacter baumannii. Particulars: Acinetobacter baumannii, ATCC19606, read-out: MIC Ab06. In short, it runs like this:
as §1

The subject of test [10] is tested Gram-positive bacterial strains. The test can be described thus: MIC, text summary over tested Gram-positive strains. The class given is cell-based.

On to `COC(=O)N/N=C/c1cn(-c2ccc(C(=O)O)cc2)nc1-c1ccc2ccccc2c1` [Compound 34], for which the MIC in test [1], in [2], in test [3], in [4], in test [5] and in [6] was more than 50 µg/mL in each case. The minimum inhibitory concentration (MIC) in test [7], in test [8] and in test [9] was more than 50 µg/mL in each case. Besides, the “antimicrobial activity against the tested strains” value (shortened to “antimicrobial activity”) in test [10] is reported as “failed to show any remarkable antimicrobial activity”.

In the case of `O=C(O)c1ccc(-n2cc(/C=N/Nc3ccccc3)c(-c3ccc4ccccc4c3)n2)cc1` [Compound 6], the MIC (commonly the smallest concentration in the dilution series that meets the test's criterion for growth inhibition) was 25 µg/mL (≈ 57.8 µM) in test [1]; more than 25 µg/mL in test [2]; 12.5 µg/mL (≈ 28.9 µM) in test [3]; 12.5 µg/mL (≈ 28.9 µM) in test [4]; 25 µg/mL (≈ 57.8 µM) in test [5]; 25 µg/mL (≈ 57.8 µM) in test [6]. Moreover, the MIC was 25 µg/mL (≈ 57.8 µM) in test [7]; more than 50 µg/mL in [8]; more than 50 µg/mL in test [9]; 25 µg/mL (≈ 57.8 µM) in test [10] (Staphylococcus aureus, read-out: MIC value against S. aureus strains).

`CN(/N=C/c1cn(-c2ccc(C(=O)O)cc2)nc1-c1ccc2ccccc2c1)c1ccccc1` [Compound 7]: the minimum inhibitory concentration (MIC) in [1] was more than 50 µg/mL; in test [2], more than 50 µg/mL; in test [3], 1.56 µg/mL (≈ 3.49 µM); in test [4] it was 1.56 µg/mL (≈ 3.49 µM); in [5], more than 50 µg/mL; in test [6], more than 50 µg/mL. In addition, the minimal inhibitory concentration (MIC) in [7], in [8] and in test [9] was more than 50 µg/mL throughout.

As for `O=C(O)c1ccc(-n2cc(/C=N/n3cnnc3)c(-c3ccc4ccccc4c3)n2)cc1` [Compound 32], the minimal inhibitory concentration (MIC) in test [1], in test [2], in [3], in test [4], in test [5] and in test [6] was more than 50 µg/mL throughout. Also, the MIC in [7], in test [8] and in test [9] was more than 50 µg/mL each time. The “antimicrobial activity” value in [10] is recorded as “failed to show any remarkable antimicrobial activity”.

For the molecule `N#Cc1ccc(N/N=C/c2cn(-c3ccc(C(=O)O)cc3)nc2-c2ccc3ccccc3c2)cc1` [Compound 26], the MIC in test [1], in [2], in [3], in test [4], in test [5] and in test [6] was more than 50 µg/mL throughout. For the same molecule, the minimal inhibitory concentration (MIC) in test [7], in test [8] and in test [9] was more than 50 µg/mL each time. In [10], the “antimicrobial activity” value is listed as “eliminated the activity”.

Consider `CN(C)/N=C/c1cn(-c2ccc(C(=O)O)cc2)nc1-c1ccc2ccccc2c1` [Compound 29], for which the minimum inhibitory concentration (MIC) was more than 25 µg/mL in test [1]; more than 50 µg/mL in test [2]; more than 25 µg/mL in [3]; 25 µg/mL (≈ 65 µM) in test [4]; more than 50 µg/mL in test [5]; more than 25 µg/mL in test [6]. For the same molecule, the minimal inhibitory concentration (MIC) in test [7] was more than 25 µg/mL; in [8], more than 50 µg/mL; in test [9] it was more than 50 µg/mL. In addition, in [10], the “antimicrobial activity” value was “did not show any activity”.

Regarding `O=C(O)c1ccc(N/N=C/c2cn(-c3ccc(C(=O)O)cc3)nc2-c2ccc3ccccc3c2)cc1` [Compound 28], the minimal inhibitory concentration (MIC) in test [1], in test [2], in [3], in [4], in test [5] and in test [6] was more than 50 µg/mL in each case. In addition, the MIC in [7], in test [8] and in test [9] was more than 50 µg/mL in each case. Further, in [10], the “antimicrobial activity” value is reported as “eliminated the activity”.

`O=C(O)c1ccc(-n2cc(/C=N/N3CCCCC3)c(-c3ccc4ccccc4c3)n2)cc1` [Compound 30]: the minimal inhibitory concentration (MIC) in test [1] was more than 25 µg/mL; in test [2], more than 25 µg/mL; in test [3] it was 25 µg/mL (≈ 58.9 µM); in test [4], 25 µg/mL (≈ 58.9 µM); in [5], more than 50 µg/mL; in [6], more than 25 µg/mL. In addition, the MIC in test [7] was 25 µg/mL (≈ 58.9 µM); in test [8] it was more than 50 µg/mL; in test [9], more than 50 µg/mL. For the same molecule, the “antimicrobial activity” value in test [10] is on record as “failed to show any remarkable antimicrobial activity”.

With `O=C(O)c1ccc(-n2cc(/C=N/N(Cc3ccccc3)c3ccccc3)c(-c3ccc4ccccc4c3)n2)cc1` [Compound 9], the MIC turned out to be 3.12 µg/mL (≈ 5.98 µM) in [1]; 1.56 µg/mL (≈ 2.99 µM) in [2]; 1.56 µg/mL (≈ 2.99 µM) in test [3]; 1.56 µg/mL (≈ 2.99 µM) in [4]; 3.12 µg/mL (≈ 5.98 µM) in [5]; 3.12 µg/mL (≈ 5.98 µM) in test [6]. The MIC in [7] was 25 µg/mL (≈ 47.8 µM); in test [8], more than 50 µg/mL; in test [9], more than 50 µg/mL; in test [10] (read-out: MIC value as low as), not below 1.56 µg/mL.

For the molecule `CN1CCN(/N=C/c2cn(-c3ccc(C(=O)O)cc3)nc2-c2ccc3ccccc3c2)CC1` [Compound 31], the MIC in test [1], in test [2], in test [3], in test [4], in test [5] and in test [6] was more than 50 µg/mL in each case. For the same molecule, the MIC in test [7], in [8] and in test [9] was more than 50 µg/mL throughout. In addition, in test [10], the “antimicrobial activity” value is listed as “failed to show any remarkable antimicrobial activity”.

For `CCc1ccccc1N/N=C/c1cn(-c2ccc(C(=O)O)cc2)nc1-c1ccc2ccccc2c1` [Compound 12], the minimum inhibitory concentration (MIC) in [1] is 25 µg/mL (≈ 54.3 µM); in test [2] it was 25 µg/mL (≈ 54.3 µM); in test [3], 12.5 µg/mL (≈ 27.1 µM); in test [4], 12.5 µg/mL (≈ 27.1 µM); in test [5], 25 µg/mL (≈ 54.3 µM); in test [6], more than 25 µg/mL. The MIC in test [7] is 25 µg/mL (≈ 54.3 µM); in [8] it was more than 50 µg/mL; in test [9], more than 50 µg/mL. Besides, the “antimicrobial activity” value in test [10] is reported as “reduced the potency drastically”.

For the molecule `Cc1ccc(N/N=C/c2cn(-c3ccc(C(=O)O)cc3)nc2-c2ccc3ccccc3c2)cc1` [Compound 11], the minimum inhibitory concentration (MIC) in test [1] was determined as 25 µg/mL (≈ 56 µM); in test [2] it was 25 µg/mL (≈ 56 µM); in test [3], 12.5 µg/mL (≈ 28 µM); in test [4] it was 6.25 µg/mL (≈ 14 µM); in test [5] it was 25 µg/mL (≈ 56 µM); in test [6], 25 µg/mL (≈ 56 µM). Also, the MIC was 25 µg/mL (≈ 56 µM) in test [7], more than 50 µg/mL in [8] and more than 50 µg/mL in test [9]. The “antimicrobial activity” value in test [10] is “reduced the potency drastically”.

As for `O=C(O)c1ccc(-n2cc(/C=N/NC3=NCCN3)c(-c3ccc4ccccc4c3)n2)cc1` [Compound 33], the minimal inhibitory concentration (MIC) in test [1], in [2], in test [3], in test [4], in [5] and in test [6] was more than 50 µg/mL in each case. The MIC in test [7], in test [8] and in test [9] was more than 50 µg/mL in each case. Besides, the “antimicrobial activity” value in test [10] was “failed to show any remarkable antimicrobial activity”.

`COc1ccc(N/N=C/c2cn(-c3ccc(C(=O)O)cc3)nc2-c2ccc3ccccc3c2)cc1` [Compound 13]: the MIC in test [1] is more than 25 µg/mL; in test [2], 25 µg/mL (≈ 54.1 µM); in test [3], 25 µg/mL (≈ 54.1 µM); in test [4], 12.5 µg/mL (≈ 27 µM); in test [5], more than 25 µg/mL; in test [6], more than 25 µg/mL. Moreover, the MIC in [7] is more than 25 µg/mL; in test [8], more than 50 µg/mL; in [9], more than 50 µg/mL. The “antimicrobial activity” value in test [10] is “reduced the potency drastically”.

With `O=C(O)c1ccc(-n2cc(/C=N/Nc3ccc([N+](=O)[O-])cc3)c(-c3ccc4ccccc4c3)n2)cc1` [Compound 27], the minimal inhibitory concentration (MIC) in test [1], in test [2], in test [3], in [4], in test [5] and in test [6] was more than 50 µg/mL each time. Also, the MIC in test [7], in [8] and in [9] was more than 50 µg/mL throughout. Also, the “antimicrobial activity” value in test [10] was “eliminated the activity”.
